This is an account of results in the RNAGym collection of RNA variant scans (doi:10.1126/science.aae0568).

To fix the notation:
B1: tRNA (parent)
chain: GUUCCGUUGGCGUAAUGGUAACGCGUCUCCCUCCUAAGGAGAAGACUGCGGGUUCGAGUCCCGUACGGAACG

Variants at the floor of the assay were thinned out. Where only a bound is given, the exact number is not on record here.

In the data set the parent is B1. Nature of the data set: yeast fitness relative to wild type (ratio to wild type); higher = fitter; tRNA-Arg(CCU), competitive growth, 37 C, YPD. The procedure, abridged: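 Genotype frequency changes were the basis for Darwinian fitness relative to wild type. The frequencies came from 100-nucleotide paired-end sequencing of gene amplicons from the start population and each end population of pooled yeast strains with tRNA-Arg(CCU) gene variants at the native locus. Competition ran in YPD at 37°C for 24 hours in six replicates, genotypes needed ≥ 100 starting reads, and estimates < 0.5 were set to 0.5.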
With U16G G23C G48A C61A, the yeast fitness came to 0.577.

As for U28G G39C C55G, the yeast fitness was not above 0.5.

On to G25C A43C, for which the yeast fitness is 1.03.

In the case of G23A U28A C30U A40C G52C G67A, the yeast fitness is not above 0.5.

As to U35A A40U A42U C55G, the yeast fitness was not above 0.5.

Take G52A U64C: the yeast fitness is 0.789.

Turning to U2G U59C, the yeast fitness was 0.848.

For C4A U53C G68C, the yeast fitness is 0.553.

G39A C62G: the yeast fitness worked out at 0.752.

As to G39A G52C C55G C60A, the yeast fitness is not above 0.5.

On to C29G U35G C60G, for which the yeast fitness is not above 0.5.

With C24A G51A C66U, the yeast fitness was not above 0.5.

As to C4G C5A C27A, the yeast fitness turned out to be 0.641.

With U3A U16C C33G C46U, the yeast fitness is not above 0.5.

As for A21U A40G C49G, the yeast fitness is not above 0.5.

As for A42G G67C, the yeast fitness came out at 0.947.

G10A C24U C60U: the yeast fitness was not above 0.5.

Turning to A15G C62A, the yeast fitness is 0.798.

Take C5A G12A: the yeast fitness amounted to 0.788.

Regarding U2C U35A G56A, the yeast fitness is 0.576.

Consider C24A C27U U54C U59C, for which the yeast fitness is 0.551.

Turning to G17C A36U G44C, the yeast fitness was not above 0.5.

C29U C46G: the yeast fitness was determined as 1.02.

Consider U8C U19C C55U, for which the yeast fitness was not above 0.5.

C31U C46G G50U C61U: the yeast fitness was not above 0.5.

For U2G U13A G58A, the yeast fitness is 0.585.

G12A C27G A40G: the yeast fitness was not above 0.5.

Consider A21U C22U, for which the yeast fitness turned out to be 0.546.

U13A C24U C55A G58C: the yeast fitness is not above 0.5.

As for G25A A43U U54A, the yeast fitness stood at 0.565.

Regarding G17C A21C C34G A37U U47C G68C, the yeast fitness was not above 0.5.

As to A20G C29A A70U, the yeast fitness amounted to 0.557.

With A15C A20G G23A C46A C49G G50A A65U A70U, the yeast fitness was not above 0.5.

As to C11A A37U G67A, the yeast fitness is not above 0.5.

On to C5U A15U, for which the yeast fitness was found to be 0.671.

Regarding C11U C30A U47A, the yeast fitness amounted to 0.57.

Turning to G10A U35G A37U U47C G56C A69C, the yeast fitness is not above 0.5.

For G6A U13C C31U U32C G67C, the yeast fitness was not above 0.5.

For the variant A15U C31G C33U A37C A65U G67A, the yeast fitness is not above 0.5.

Regarding U7A U28A, the yeast fitness turned out to be 0.605.

For the variant A14G A36U G58C, the yeast fitness was not above 0.5.

Take C4G C27U G41C A42C: the yeast fitness is not above 0.5.

U26A C27U C49A U64C: the yeast fitness was not above 0.5.

On to A14G A20C C22G C29U A69U, for which the yeast fitness was not above 0.5.

Regarding C11G C29U C31U C34U C62A C66U, the yeast fitness was not above 0.5.

As for A21C U64C, the yeast fitness came to 0.835.

C4U C24G G50A: the yeast fitness was not above 0.5.

Regarding U3A G18A C22U C61A, the yeast fitness is not above 0.5.

In the case of G6A C49U A65C, the yeast fitness amounted to 0.701.

With G17U C55U A70G, the yeast fitness was not above 0.5.

As to A15G C34A, the yeast fitness was determined as 0.811.

As to C11U C31G C49G, the yeast fitness was 0.696.

On to G9C C27G, for which the yeast fitness turned out to be 0.581.

Turning to C11A C31A, the yeast fitness turned out to be 0.524.

With A15C G41C C49U G68C, the yeast fitness was not above 0.5.

For the variant G39A G44A G51A, the yeast fitness was determined as 0.597.

Regarding C4U C31U C55G A70C, the yeast fitness is not above 0.5.

Regarding C5G U8C G12A U28A A65G, the yeast fitness is not above 0.5.

As to U7A A15C C55G, the yeast fitness was not above 0.5.

Turning to A21G C22U C30G G51A, the yeast fitness is 0.538.

For C60A G63A, the yeast fitness is 0.584.

G9A C30A A57C A70U: the yeast fitness is not above 0.5.

As for A15C A57U C62G, the yeast fitness is not above 0.5.

In the case of U8G U35A U54A, the yeast fitness turned out to be 0.548.

Consider U32C U64G, for which the yeast fitness is 0.754.

As for A14G C31G C33U G38C G58C G67U, the yeast fitness was not above 0.5.

Turning to C4A U8A G12C U19C C30U U47A A65U, the yeast fitness is not above 0.5.

Regarding U13A C33G, the yeast fitness amounted to 0.741.

Turning to A21C C24U U32A C61U, the yeast fitness was not above 0.5.

Turning to C5G G6C C46A, the yeast fitness was not above 0.5.

Turning to A15U U28A C33G U64A, the yeast fitness was not above 0.5.

For the variant G25A A42G, the yeast fitness stood at 0.89.

Take G9A G39A A45G G50A A69U: the yeast fitness is 0.548.

A20C C55U A70C: the yeast fitness was 0.612.

For U13A G38C A69C, the yeast fitness amounted to 0.524.

With G58A A70C, the yeast fitness amounted to 1.01.

G6C G25A C27G U59A U64G: the yeast fitness was not above 0.5.

Take A20U U28A A40U C62A: the yeast fitness is not above 0.5.

As to G38A C62A A65U C66U, the yeast fitness is not above 0.5.

For the variant A40U U47C, the yeast fitness turned out to be 0.869.

In the case of C5A C34A A43C A45C C46U, the yeast fitness stood at 0.593.

Turning to C24U A37G G39A G48C A69C, the yeast fitness is not above 0.5.

Consider C11G C30U G39A A45C C49U, for which the yeast fitness came to 0.614.

On to A14G A15C, for which the yeast fitness was determined as 0.733.

Turning to C4U U7A A36U A45U A57G A70G, the yeast fitness was not above 0.5.

With C4U C31A A37C G48A G58C, the yeast fitness is not above 0.5.

In the case of G17C U28A C30A C31A C60G A65G, the yeast fitness is not above 0.5.

Turning to C31U U32A U35C A65G, the yeast fitness was not above 0.5.

Consider C4A C22G C33G U54G, for which the yeast fitness was not above 0.5.

As for U13C G48C A57C, the yeast fitness is not above 0.5.

Turning to A45C A57G, the yeast fitness worked out at 0.858.

Regarding U8C G10A U19C C34A C46U A65C, the yeast fitness was not above 0.5.

In the case of C55A A57U, the yeast fitness was found to be 0.694.

Turning to C5G U13A C22G C29G A40U U54C C61G, the yeast fitness was found to be 0.588.

As for G9A C27G C34A C46G C55A G63A, the yeast fitness was not above 0.5.

Turning to A45C C62A, the yeast fitness turned out to be 0.622.

C5G A14C G18A A40G C46U C49U U53A: the yeast fitness was not above 0.5.

On to G23C C31G A40U G51A, for which the yeast fitness was determined as 0.656.

U8C A21C C30U G52A: the yeast fitness is not above 0.5.

With C11U C27G C55U C66A, the yeast fitness is not above 0.5.

With G12C U16A C27G A36G C46U C61U C62A G68A, the yeast fitness is not above 0.5.

With A14G G25A C46G A57C, the yeast fitness is not above 0.5.

A40U G52A: the yeast fitness came to 0.704.

With C11G A15C C29U G41C G52A, the yeast fitness was not above 0.5.

Take U47C A57G A69U: the yeast fitness was 0.569.

Consider U59A A70G, for which the yeast fitness came out at 0.975.

For A14G G17C C24U A69U, the yeast fitness is not above 0.5.

On to G10C C22U C49U A70G, for which the yeast fitness was not above 0.5.

On to G12A A14G A36U C46A, for which the yeast fitness is not above 0.5.

C4G G58A G67U A69C: the yeast fitness came out at 0.542.

C30G A70G: the yeast fitness was found to be 0.722.

With C24A C27A U28A C49U C55A, the yeast fitness was not above 0.5.

For G6A A20G A37G G50A, the yeast fitness is not above 0.5.

In the case of U7G C11G C34U A36G G41A A65G, the yeast fitness is not above 0.5.

Regarding A20U G38A G67C, the yeast fitness is not above 0.5.

As to C11G C29G A45U, the yeast fitness is not above 0.5.

Regarding G56A U64C, the yeast fitness was found to be 1.01.

As to A14U C62U, the yeast fitness stood at 0.616.

As to C11A U19C A21U A43U G58C C60A C66U, the yeast fitness is 0.531.

With U8A U47A, the yeast fitness stood at 0.619.

For U35A A37G A40G A43U A45C, the yeast fitness is not above 0.5.

Take G23A C30G A42G: the yeast fitness is 0.524.

In the case of U19G U32G U53G, the yeast fitness was not above 0.5.

Consider A15C A36C G38C C55U C66U, for which the yeast fitness is not above 0.5.

In the case of G17A C27G U59A C66A, the yeast fitness was not above 0.5.

In the case of G6C A14C U54C A65U, the yeast fitness came out at 0.637.

With G12A A20G C22U, the yeast fitness was not above 0.5.

On to G18A C46A U64C, for which the yeast fitness was found to be 0.535.

Take C46G U53C: the yeast fitness came out at 0.903.

For C5U U28A U35C U59A, the yeast fitness is not above 0.5.

For the variant C5U U16G G51C A57C, the yeast fitness was not above 0.5.

C22G C34A: the yeast fitness turned out to be 0.757.

As for U26C A40C, the yeast fitness is 0.941.

C4U U13A A14U C29U A37G G67A: the yeast fitness was not above 0.5.

As for U3A C5G G10A C31U C33G G48C, the yeast fitness was not above 0.5.

For C27U C34G A45U C60A, the yeast fitness is not above 0.5.

As for G39C C60U A69C, the yeast fitness came out at 0.565.

As to A14U G52A G56A, the yeast fitness was not above 0.5.

U8G C46G: the yeast fitness was found to be 0.593.

For A20G A40G C66U, the yeast fitness was 0.647.

Consider G51C C55U, for which the yeast fitness was not above 0.5.

For C22G A43U C62U, the yeast fitness was 0.56.

As for G39C G44C C46U A70U, the yeast fitness was not above 0.5.

As for A14C A45U C62A, the yeast fitness was not above 0.5.

Regarding A14U G52U, the yeast fitness worked out at 0.592.

On to U8C A15G C61U, for which the yeast fitness turned out to be 0.628.

Turning to A21C C30U G38A, the yeast fitness was not above 0.5.

With A14G A20C A57G, the yeast fitness stood at 0.677.

As to A14U G17A A43U, the yeast fitness is not above 0.5.

In the case of U7G C29G C46U, the yeast fitness amounted to 0.546.

As for A21C A70G, the yeast fitness is 0.861.

As to C11A C66G, the yeast fitness stood at 0.613.

For the variant A45C G50A G63C, the yeast fitness worked out at 0.578.

Turning to C4G C5U U19A C55G U64A, the yeast fitness was not above 0.5.

Take G52A C60A: the yeast fitness came to 0.696.

For C27G C34A A40G, the yeast fitness came to 0.644.

As for C22U A40U A65U, the yeast fitness was not above 0.5.

As for G25U C34G C55G U59C C60U G67U, the yeast fitness was not above 0.5.

On to A14G C24U A65C, for which the yeast fitness came to 0.542.

For the variant C4A A20G C24G C31G C62U, the yeast fitness was 0.598.

Turning to C24G G38A U53A, the yeast fitness was not above 0.5.

With A15U U19A A20G A40U A43U C60G C62U G68C, the yeast fitness is not above 0.5.

With A42U A57U G58C, the yeast fitness was 0.542.

For U32C A36U G38A G50A G67A, the yeast fitness was not above 0.5.

As to C5A G25A C33A A40U A69U, the yeast fitness was not above 0.5.

Take C4G U16C C31U A36G: the yeast fitness is not above 0.5.

Consider C5U A15C G23C G56A, for which the yeast fitness was not above 0.5.
